For series [1], the target named is T1, Human immunodeficiency virus type 1 integrase (Human immunodeficiency virus 1, UniProt Q7ZJM1). As to the kind of experiment: Inhibition of wild-type HIV1 integrase 3'-end processing activity. The essentials: (§1)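 Recombinant wild-type HIV-1 integrase (200 nM final) preincubated with inhibitor for 30 min at 30 °C in 25 mM MOPS pH 7.2 with 50 mM NaCl, 7.5 mM MnCl2, 10% DMSO, BSA and thiols. Then 20 nM 5′-³²P-labeled 21-mer duplex substrate (21top/21bot) was added for 1 h. Quenched in formamide dye and resolved on denaturing 20% polyacrylamide–urea gel. Selectivity index = IC50(3′-processing)/IC50(strand transfer).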
T1 sequence (Q7ZJM1 whole entry): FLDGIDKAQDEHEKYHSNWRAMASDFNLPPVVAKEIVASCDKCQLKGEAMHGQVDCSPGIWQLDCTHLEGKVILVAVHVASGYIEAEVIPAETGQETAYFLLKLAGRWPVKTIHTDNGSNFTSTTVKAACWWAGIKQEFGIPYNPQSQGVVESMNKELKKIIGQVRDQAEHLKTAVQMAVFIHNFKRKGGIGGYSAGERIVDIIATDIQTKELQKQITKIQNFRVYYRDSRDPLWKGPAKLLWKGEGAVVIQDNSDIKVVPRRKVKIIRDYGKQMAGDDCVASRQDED

Series [2] addresses T1, Human immunodeficiency virus type 1 integrase. The series can be described thus: Inhibition of wild-type HIV1 integrase strand transfer activity. The essentials:
as §1

For series [3], the target named is Human immunodeficiency virus type 1 integrase (Human immunodeficiency virus 1) (UniProt Q7ZJM1). The series can be described thus: Selectivity index, ratio of IC50 for wild-type HIV1 integrase 3'-end processing activity to IC50 for wild-type HIV1 integrase strand transfer activity. Summed up: as §1
Human immunodeficiency virus type 1 integrase (Human immunodeficiency virus 1), sequence (Q7ZJM1 as listed by the source): as the sequence (Q7ZJM1 whole entry) above
The nature of series [4]: Cytotoxicity against human HCT 116 cells after 72 hrs by MTT assay. It is filed as cell-based. As to conditions: hct-116, 72 h. The essentials:
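HCT-116 monolayers were seeded at 8 × 10³ cells/well and attached overnight. Compounds in RPMI-1640 with 10% […] were added at a single final concentration of 10 and exposed for 72 h. MTT was then added for 4 h, crystals were dissolved in DMSO, and absorbance was read at 570 nm against blanks.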

Series [5] concerns HCT-116 (Homo sapiens). The series can be described thus: Cytotoxicity against human HCT 116 cells by MTT assay. Background: Tetrazolium dyes change colour on reduction, which living cells bring about.

Active and inactive are the calls of the source. No cut-off for these calls is given here. Where only a bound is given, the exact number is not on record here.

Broadly, the IC50 is the concentration that gives 50% inhibition. Lower therefore signals inhibition by little substance. For `Cc1cc2c(c(=O)o1)C(/C=C/c1ccc(F)cc1)=[O+][B-](F)(F)O2`, the IC50 in series [1] was 9 µM; in series [2] it was 16 µM. The Ratio IC50 in series [3] is 0.6. The compound also yielded an Activity in series [4] of over 10 µM.

As for `Cc1cc(O)c(C(=O)/C=C/C=C/c2ccc(N(C)C)cc2)c(=O)o1`, the IC50 in series [1] and in series [2] was over 100 µM throughout. This compound came in with an Activity in series [4] of over 10 µM.

As to `CN(C)c1ccc(/C=C/C(=O)c2c(O)cc(/C=C/c3ccc(N(C)C)cc3)oc2=O)cc1`, the concentration for half-maximal inhibition (IC50) in series [1] and in series [2] was over 100 µM each time. The same compound yielded an Activity in series [4] of over 10 µM.

For `Cc1cc2c(c(=O)o1)C(/C=C/C=C/c1ccc(N(C)C)cc1)=[O+][B-](F)(F)O2`, the half-inhibitory concentration (IC50) in series [1] is over 100 µM; in series [2], 100 µM. This compound displayed an Activity in series [4] of over 10 µM.

`Cc1cc(O)c(C(=O)/C=C/c2ccc(Br)cc2)c(=O)o1`: the IC50 in series [1] and in series [2] was over 100 µM throughout. Moreover, the Activity in series [4] was over 10 µM.

In the case of `COc1ccc(Br)cc1/C=C/C1=[O+][B-](F)(F)Oc2cc(/C=C/c3ccc(N(C)C)cc3)oc(=O)c21`, the IC50 in series [1] and in series [2] was over 100 µM each time. In series [4], the Activity was over 10 µM.

In the case of `COc1ccc(Br)cc1/C=C/C(=O)c1c(O)cc(/C=C/c2ccc(N(C)C)cc2)oc1=O`, the IC50 was over 100 µM in series [1] and 100 µM in series [2]. For the same compound, the Activity in series [4] is over 10 µM.

For `Cc1cc2c(c(=O)o1)C(/C=C/c1ccc(N(C)C)s1)=[O+][B-](F)(F)O2`, the 50% inhibitory concentration (IC50) in series [1] and in series [2] was over 100 µM throughout. Moreover, the Activity in series [4] is over 10 µM.

`COc1ccc(/C=C/C=C/C2=[O+][B-](F)(F)Oc3cc(C)oc(=O)c32)cc1`: the IC50 in series [1] turned out to be 11 µM; in series [2], 4 µM. Moreover, the Ratio IC50 in series [3] amounted to 2.5. The same compound had an Activity in series [4] of over 10 µM. The outcome in series [5] was inactive.

Regarding `COc1ccc(/C=C/C(=O)c2c(O)cc(/C=C/c3ccc(N(C)C)cc3)oc2=O)cc1`, the concentration for half-maximal inhibition (IC50) in series [1] and in series [2] was over 100 µM in each case. In addition, the Activity in series [4] is over 10 µM.

In the case of `Cc1cc2c(c(=O)o1)C(/C=C/C=C1/N(C)c3ccccc3C1(C)C)=[O+][B-](F)(F)O2`, the IC50 in series [1] and in series [2] was over 100 µM each time. The Activity in series [4] is over 10 µM.

Turning to `Cc1cc(O)c(C(=O)/C=C/c2ccc(F)cc2)c(=O)o1`, the figures for the IC50 in series [1] and in series [2] were 64 µM and over 100 µM, respectively. Moreover, the Ratio IC50 in series [3] was under 0.7. In addition, the Activity in series [4] was over 10 µM.

As for `Cc1cc2c(c(=O)o1)C(/C=C/c1ccc(Br)cc1)=[O+][B-](F)(F)O2`, the results for the IC50 in series [1] and in series [2] were 12 µM and 4 µM, respectively. The Ratio IC50 in series [3] was 3.3. In series [4], this compound registered an Activity of over 10 µM. The outcome in series [5] was inactive.

As for `COc1ccc(/C=C/C2=[O+][B-](F)(F)Oc3cc(/C=C/c4ccc(N(C)C)cc4)oc(=O)c32)cc1`, the IC50 in series [1] and in series [2] was over 100 µM in each case. For the same compound, the Activity in series [4] was over 10 µM.

For the compound `Cc1cc(O)c(C(=O)/C=C/C=C2/N(C)c3ccccc3C2(C)C)c(=O)o1`, the IC50 in series [1] and in series [2] was over 100 µM in each case. Further, in series [4], the Activity was over 10 µM.

For the compound `CN(C)c1ccc(/C=C/C2=[O+][B-](F)(F)Oc3cc(/C=C/c4ccc(N(C)C)cc4)oc(=O)c32)cc1`, the concentration for half-maximal inhibition (IC50) in series [1] and in series [2] was over 100 µM throughout. This compound registered an Activity in series [4] of over 10 µM.

As to `Cc1cc(O)c(C(=O)/C=C/c2ccc(Br)s2)c(=O)o1`, the IC50 in series [1] came out at 65 µM; in series [2] it was 23 µM. Further, the Ratio IC50 in series [3] came out at 2.8. This compound came in with an Activity in series [4] of over 10 µM.

Take `CC[NH+](CC)CC.Cc1cc2c(c(=O)o1)C(/C=C/C=C1\O[B-](F)(F)Oc3cc(C)oc(=O)c31)=[O+][B-](F)(F)O2`: the IC50 in series [1] was 13 µM; in series [2], 7 µM. For the same compound, the Ratio IC50 in series [3] came out at 1.9. The compound further registered an Activity in series [4] of over 10 µM. For the same compound, the result in series [5] was inactive.

As for `COc1ccc(/C=C/C=C/C(=O)c2c(O)cc(C)oc2=O)cc1`, the results for the IC50 in series [1] and in series [2] were over 100 µM and 39 µM, respectively. In series [3], the Ratio IC50 is over 2.6. The compound further registered an Activity in series [4] of over 10 µM.

As for `Cc1cc(O)c(C(=O)/C=C/c2ccc(N(C)C)s2)c(=O)o1`, the half-maximal inhibitory concentration (IC50) in series [1] came to 19 µM; in series [2], 11 µM. Besides, the Ratio IC50 in series [3] was 1.8. Besides, in series [4], the Activity was over 10 µM.

With `Cc1cc2c(c(=O)o1)C(/C=C/c1ccc(Br)s1)=[O+][B-](F)(F)O2`, the IC50 in series [1] was determined as 9 µM; in series [2], 3 µM. The Ratio IC50 in series [3] was 3.2. Also, in series [4], the Activity was over 10 µM. For the same compound, the outcome in series [5] was inactive.

Consider `Cc1cc2c(c(=O)o1)C(/C=C/c1ccc(N(C)C)cc1)=[O+][B-](F)(F)O2`, for which the values for the IC50 in series [1] and in series [2] were over 100 µM and 56 µM, respectively. Besides, in series [3], the Ratio IC50 was over 1.8. This compound showed an Activity in series [4] of over 10 µM.

Values taken from ChEMBL document CHEMBL1142446, “Discovery of 3-acetyl-4-hydroxy-2-pyranone derivatives and their difluoridoborate complexes as a novel class of HIV-1 integrase inhibitors” (Bioorg Med Chem, 2008).
